# Experimental data as given in publication PMC5965259 (Journal of medicinal chemistry, 2018).
# Columns and labels:
# [1] = system: T. brucei AdoMetDC/prozyme; experiment: biochemical; settings: pH 7.2; human vs T. brucei AdoMetDC
# [2] = system: bloodstream form T. brucei Lister 427; experiment: ATP–bioluminescence-based bloodstream form T. brucei cell viability assay; settings: Trypanosoma brucei, 48 h, read-out: Tb427 EC50
# [3] = target: T1, T. brucei AdoMetDC/prozyme (Trypanosoma brucei brucei, UniProt P50244); experiment: biochemical
# T1 sequence (P50244 86-370 limits assumed): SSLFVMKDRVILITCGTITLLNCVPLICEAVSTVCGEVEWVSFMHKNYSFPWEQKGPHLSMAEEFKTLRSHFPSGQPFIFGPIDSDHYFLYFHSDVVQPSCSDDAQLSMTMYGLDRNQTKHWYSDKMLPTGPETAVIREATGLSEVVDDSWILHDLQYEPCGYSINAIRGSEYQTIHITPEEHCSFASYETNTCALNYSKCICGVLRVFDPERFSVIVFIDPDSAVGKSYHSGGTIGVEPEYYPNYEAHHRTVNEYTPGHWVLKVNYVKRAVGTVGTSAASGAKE
# [4] = system: MDCKII-hMDR1 monolayer cells; experiment: MDCKII-hMDR1 monolayer BBB permeability assay ± Pgp inhibitor GF120918; format: in vitro ADME
# TbAdoMetDC [5] = target: T2, TbAdoMetDC (Trypanosoma brucei brucei, UniProt P50244); experiment: Inhibition modality: substrate titrations, Lineweaver–Burk analysis; format: biochemical; settings: substrate titrations at four inhibitor concentrations
# T2 sequence (P50244 86-370 limits assumed): T1 sequence (P50244 86-370 limits assumed)
# Outline: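 Recombinant T. brucei AdoMetDC/prozyme heterodimer. Product (decarboxylated AdoMet) formation was measured across varied S-adenosyl-L-methionine concentrations at four test-compound concentrations. Product was quantified by RapidFire–mass spectrometry. Final DMSO in enzyme assays was 2%. Substrate titrations were analysed by double-reciprocal Lineweaver–Burk plot to assign inhibition modality.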
# [6] = system: prozyme protein levels in T. brucei cells; experiment: Western blot analysis of prozyme levels in treated T. brucei cells; format: cell-based; settings: 24 h treatment at 1.5 × EC50
# [7] = Metabolic stability in hepatic microsomes; format: in vitro ADME, male CD-1 mouse and mixed-gender human
# TbAdoMetDC [8] = target: T2, TbAdoMetDC; experiment: Rapid dilution assay for reversibility of inhibition; format: biochemical; settings: 30 min with 36 μM inhibitor, then 100-fold dilution; pH 7.2
# Outline: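 Recombinant T. brucei AdoMetDC/prozyme was pre-equilibrated with test compound for 30 min. It was then diluted 100-fold, to a non-inhibitory level, into reaction buffer containing 50 μM S-adenosyl-L-methionine (~Km) to start the reaction. Aliquots were quenched every 5 min, and decarboxylated AdoMet was quantified by RapidFire–MS. Progress curves were compared with a vehicle control.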
# human AdoMetDC = target: T3, human AdoMetDC (Homo sapiens, UniProt P17707); experiment: RapidFire–MS-based AdoMetDC enzyme activity assay; format: biochemical; settings: read-out: Hs IC50; pH 7.2; mean, triplicate, 95% CI in parentheses
# T3 sequence (P17707 1-334): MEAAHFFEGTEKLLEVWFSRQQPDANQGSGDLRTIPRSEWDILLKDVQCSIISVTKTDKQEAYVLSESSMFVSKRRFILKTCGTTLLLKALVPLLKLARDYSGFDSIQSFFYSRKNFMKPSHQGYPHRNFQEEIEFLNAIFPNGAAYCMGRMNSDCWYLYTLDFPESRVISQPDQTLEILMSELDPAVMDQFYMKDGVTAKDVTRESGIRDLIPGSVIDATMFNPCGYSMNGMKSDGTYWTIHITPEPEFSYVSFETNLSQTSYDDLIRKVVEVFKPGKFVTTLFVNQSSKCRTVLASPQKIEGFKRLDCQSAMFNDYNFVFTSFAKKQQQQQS
SMILES,EC50 [2],also measured
"Cc1cc(Nc2cc(Br)cc(Br)c2)nc(N)n1 [Compound 44, N^4-(3,5-Dibromophenyl)-6-methylpyrimidine-2,4-diamine]",4.8 µM,selectivity ratio (HsIC50/TbIC50) [1]: exceeded 100
Cc1cc(Nc2cc(Cl)cc(Cl)c2)nc(N)n1 [Compound 7],5.6 µM,"IC90 ([3]; pH 7.2, read-out: IC90 for TbAdoMetDC): ~36 µM; Pgp-mediated efflux substrate [4]: not a substrate of Pgp-mediated efflux; modality of inhibition (TbAdoMetDC [5]): competitive inhibition; prozyme protein level vs vehicle-only control [6]: induced prozyme above the vehicle-only control levels; metabolic stability [7]: poor metabolic stability; recovery of enzyme activity after dilution of inhibitor (reversibility) (TbAdoMetDC [8]): fully recovered"
"Cc1cc(Nc2cc(Cl)cc(Cl)c2)ncn1 [Compound 23, N-(3,5-Dichlorophenyl)-6-methylpyrimidin-4-amine]",27 µM,prozyme protein level vs vehicle-only control [6]: vehicle-only levels of the prozyme protein
Nc1nccc(Nc2cc(Cl)cc(Cl)c2)n1 [Compound 8],9.9 µM,prozyme protein level vs vehicle-only control [6]: induced prozyme above the vehicle-only control levels
Nc1nc(Cl)cc(Nc2cc(Cl)cc(Cl)c2)n1 [Compound 13],8.9 µM,prozyme protein level vs vehicle-only control [6]: vehicle-only levels of the prozyme protein
"Cc1cc(Nc2cc(Cl)c(F)c(Cl)c2)nc(N)n1 [Compound 62, N^4-(3,5-Dichloro-4-fluorophenyl)-6-methylpyrimidine-2,4-diamine]",4.8 µM,selectivity ratio (HsIC50/TbIC50) [1]: exceeded 100; IC50 (human AdoMetDC): 160 µM
"Nc1cc(Nc2cc(Cl)cc(Cl)c2)ccn1 [Compound 21, N^4-(3,5-Dichlorophenyl)pyridine-2,4-diamine]",11 µM,"IC50 ([3]; Tb IC50, pH 7.2, mean, triplicate, 95% CI in parentheses): 29 µM"
"Cc1cc(Nc2cc(F)cc(F)c2)nc(N)n1 [Compound 60, N^4-(3,5-Difluorophenyl)-6-methylpyrimidine-2,4-diamine]",70 µM,
"Cc1cc(Nc2cc(Cl)cc(S(F)(F)(F)(F)F)c2)nc(N)n1 [Compound 36, N^4-(3-Chloro-5-(pentafluoro-λ^6-sulfaneyl)phenyl)-6-methylpyrimidine-2,4-diamine]",13 µM,
"Cc1cc(Nc2cc(Cl)cc(-c3ccc(N(C)C)cc3)c2)nc(N)n1 [Compound 100, N^4-(5-Chloro-4′-(dimethylamino)-[1,1′-biphenyl]-3-yl)-6-methylpyrimidine-2,4-diamine]",5 µM,
"Cc1cc(Nc2cc(Cl)c(Cl)c(Cl)c2)nc(N)n1 [Compound 64, 6-Methyl-N^4-(3,4,5-trichlorophenyl)pyrimidine-2,4-diamine]",4.5 µM,
"Cc1cc(Nc2cc(Cl)c(N3CCOCC3)c(Cl)c2)nc(N)n1 [Compound 70, N^4-(3,5-Dichloro-4-morpholinophenyl)-6-methylpyrimidine-2,4-diamine]",18 µM,
"Cc1cc(Nc2cccc(S(F)(F)(F)(F)F)c2)nc(N)n1 [Compound 54, 6-Methyl-N^4-(3-(pentafluoro-λ^6-sulfaneyl)phenyl)pyrimidine-2,4-diamine]",14 µM,
"Nc1cnccc1Nc1cc(Cl)cc(Cl)c1 [Compound 22, N^4-(3,5-Dichlorophenyl)pyridine-3,4-diamine]",18 µM,
"Cc1cc(Nc2cc(Cl)cc(-c3ccccc3)c2)nc(N)n1 [Compound 35, N^4-(5-Chloro-[1,1′-biphenyl]-3-yl)-6-methylpyrimidine-2,4-diamine]",4.5 µM,
"CC(=O)c1ccc(-c2cc(Cl)cc(Nc3cc(C)nc(N)n3)c2)cc1 [Compound 97, 1-(3′-((2-Amino-6-methylpyrimidin-4-yl)amino)-5′-chloro-[1,1′-biphenyl]-4-yl)ethan-1-one]",6.7 µM,
"Cc1cc(Nc2cc(Cl)c(C)c(Cl)c2)nc(N)n1 [Compound 65, N^4-(3,5-Dichloro-4-methylphenyl)-6-methylpyrimidine-2,4-diamine]",4.4 µM,
Nc1nc(Nc2cc(Cl)cc(Cl)c2)cc(N2CCOCC2)n1 [Compound 12],13 µM,
"Cc1cc(Nc2cc(C(F)(F)F)cc(C(F)(F)F)c2)nc(N)n1 [Compound 46, N^4-(3,5-Bis(trifluoromethyl)phenyl)-6-methylpyrimidine-2,4-diamine]",14 µM,
"CNc1nc(C)cc(Nc2cc(Cl)cc(Cl)c2)n1 [Compound 24, N^4-(3,5-Dichlorophenyl)-N^2,6-dimethylpyrimidine-2,4-diamine]",2.7 µM,
"Cc1cc(Nc2cc(Cl)c(OC(F)F)c(Cl)c2)nc(N)n1 [Compound 68, N^4-(3,5-Dichloro-4-(difluoromethoxy)phenyl)-6-methylpyrimidine-2,4-diamine]",4.5 µM,
CSc1cccc(Nc2cc(C)nc(N)n2)c1 [Compound 58],> 25 µM,
"Cc1cc(Nc2cc(Br)cc(OCC(C)C)c2)nc(N)n1 [Compound 43, N^4-(3-Bromo-5-isobutoxyphenyl)-6-methylpyrimidine-2,4-diamine]",4.4 µM,
